Results taken from ChEMBL document CHEMBL2331516, “Synthesis and structure-activity relationships of 5,6,7-substituted pyrazolopyrimidines: discovery of a novel TSPO PET ligand for cancer imaging” (J Med Chem, 2013).
Blank lines part the entries; values can stand above or below the compound they belong to.

Key:
Spleen [1] = experiment: Biodistribution in Wistar rat spleen at 1.0 to 1.5 mCi after 60 mins by NaI well counting analysis; format: ADME, organism-based; conditions: in vivo, 1 h
Summary of the method: (§1)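 Radiotracer given to rats; 14 tissues plus urine taken 60 min after a 1.0–1.5 mCi injection. Each sample weighed and its radioactivity counted in a NaI well counter. %ID/g derived from weight and radioactivity.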

Lung [2] = experiment: Biodistribution in Wistar rat lung at 1.0 to 1.5 mCi after 60 mins by NaI well counting analysis; format: ADME, organism-based; conditions: in vivo, 1 h; summary of the method: as §1
[3] = Ratio of total distribution volume in C6 cells bearing Wistar rat tumor to total distribution volume in C6 cells bearing Wistar rat brain; format: ADME, cell-based
Harderian gland = experiment: Drug uptake in iv dosed C6 cells bearing Wistar rat harderian glands after 90 mins by PET imaging analysis; format: ADME, organism-based; conditions: in vivo, 1.5 h
Summary of the method: (§2)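 Male Wistar rats stereotactically inoculated in the right hemisphere with 1.0×10^5 C6 glioma cells two weeks before imaging, with venous and arterial catheters placed. Tumors confirmed by 4.7-T MRI. PET/CT followed within 24 h, with tracer given via jugular catheter during the scan.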

Testes = experiment: Biodistribution in Wistar rat testes at 1.0 to 1.5 mCi after 60 mins by NaI well counting analysis; format: ADME, organism-based, Testis; conditions: in vivo, 1 h; summary of the method: as §1
Liver [4] = experiment: Drug uptake in Wistar rat liver at 1.0 to 1.5 mCi after 90 mins by NaI well counting analysis in presence of 2-(5,7-diethyl-2-(4-(2-fluoroethoxy)phenyl)pyrazolo[1,5-a]-pyrimidin-3-yl)-N,N-diethylacetamide; format: ADME, tissue-based; conditions: in vivo, 1.5 h
Summary of the method: (§3)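 Rats received 1.0–1.5 mCi radiotracer. Unlabelled analog (10 mg/kg) was injected 30 min after tracer as a displacement challenge. Tissues taken and counted in a NaI well counter. %ID/g derived from sample weight and radioactivity.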

Heart [5] = experiment: Drug uptake in Wistar rat heart at 1.0 to 1.5 mCi after 90 mins by NaI well counting analysis in presence of 2-(5,7-diethyl-2-(4-(2-fluoroethoxy)phenyl)pyrazolo[1,5-a]-pyrimidin-3-yl)-N,N-diethylacetamide; format: ADME, tissue-based; conditions: in vivo, 1.5 h; summary of the method: as §3
[6] = Drug uptake in iv dosed C6 cells bearing Wistar rat tumor after 90 mins by PET imaging analysis; format: ADME, organism-based, Neoplasm; conditions: in vivo, 1.5 h; summary of the method: as §2
Colon = experiment: Biodistribution in Wistar rat colon at 1.0 to 1.5 mCi after 60 mins by NaI well counting analysis; format: ADME, organism-based; conditions: in vivo, 1 h; summary of the method: as §1
Brain [7] = experiment: Drug uptake in iv dosed C6 cells bearing Wistar rat brain after 90 mins by PET imaging analysis; format: ADME, organism-based; conditions: in vivo, 1.5 h; summary of the method: as §2
Heart [8] = experiment: Biodistribution in Wistar rat heart at 1.0 to 1.5 mCi after 60 mins by NaI well counting analysis; format: ADME, organism-based; conditions: in vivo, 1 h; summary of the method: as §1
[9] = Drug uptake in iv dosed C6 cells bearing Wistar rat olfactory epithelium after 90 mins by PET imaging analysis; format: ADME, organism-based; conditions: in vivo, 1.5 h; summary of the method: as §2
[10] = Drug excretion in Wistar rat urine at 1.0 to 1.5 mCi after 90 mins by NaI well counting analysis in presence of 2-(5,7-diethyl-2-(4-(2-fluoroethoxy)phenyl)pyrazolo[1,5-a]-pyrimidin-3-yl)-N,N-diethylacetamide; format: ADME, tissue-based; conditions: in vivo, 1.5 h; summary of the method: as §3
Kidney [11] = experiment: Drug uptake in Wistar rat kidney at 1.0 to 1.5 mCi after 90 mins by NaI well counting analysis in presence of 2-(5,7-diethyl-2-(4-(2-fluoroethoxy)phenyl)pyrazolo[1,5-a]-pyrimidin-3-yl)-N,N-diethylacetamide; format: ADME, tissue-based; conditions: in vivo, 1.5 h; summary of the method: as §3
Muscle tissue = experiment: Drug uptake in Wistar rat muscle at 1.0 to 1.5 mCi after 90 mins by NaI well counting analysis in presence of 2-(5,7-diethyl-2-(4-(2-fluoroethoxy)phenyl)pyrazolo[1,5-a]-pyrimidin-3-yl)-N,N-diethylacetamide; format: ADME, tissue-based; conditions: in vivo, 1.5 h; summary of the method: as §3
[12] = Drug uptake in iv dosed C6 cells bearing Wistar rat tongue after 90 mins by PET imaging analysis; format: ADME, organism-based; conditions: in vivo, 1.5 h; summary of the method: as §2
Rattus norvegicus [13] = organism: Rattus norvegicus; experiment: Biodistribution in Wistar rat stomach at 1.0 to 1.5 mCi after 60 mins by NaI well counting analysis; format: ADME, organism-based; conditions: in vivo, 1 h; summary of the method: as §1
Lung [14] = experiment: Drug uptake in Wistar rat lung at 1.0 to 1.5 mCi after 90 mins by NaI well counting analysis in presence of 2-(5,7-diethyl-2-(4-(2-fluoroethoxy)phenyl)pyrazolo[1,5-a]-pyrimidin-3-yl)-N,N-diethylacetamide; format: ADME, tissue-based; conditions: in vivo, 1.5 h; summary of the method: as §3
Brain [15] = experiment: Biodistribution in Wistar rat brain at 1.0 to 1.5 mCi after 60 mins by NaI well counting analysis; format: ADME, organism-based; conditions: in vivo, 1 h; summary of the method: as §1
Rattus norvegicus [16] = organism: Rattus norvegicus; experiment: Biodistribution in Wistar rat small bowel at 1.0 to 1.5 mCi after 60 mins by NaI well counting analysis; format: ADME, organism-based, Small intestine; conditions: in vivo, 1 h; summary of the method: as §1
Spleen [17] = experiment: Drug uptake in Wistar rat spleen at 1.0 to 1.5 mCi after 90 mins by NaI well counting analysis in presence of 2-(5,7-diethyl-2-(4-(2-fluoroethoxy)phenyl)pyrazolo[1,5-a]-pyrimidin-3-yl)-N,N-diethylacetamide; format: ADME, tissue-based; conditions: in vivo, 1.5 h; summary of the method: as §3
Kidney [18] = experiment: Biodistribution in Wistar rat kidney at 1.0 to 1.5 mCi after 60 mins by NaI well counting analysis; format: ADME, organism-based; conditions: in vivo, 1 h; summary of the method: as §1
Rattus norvegicus [19] = organism: Rattus norvegicus; experiment: Stability in C6 cells bearing Wistar rat plasma at 1.5 mCi after 90 mins by radio-HPLC analysis; format: ADME, organism-based; conditions: c6, 1.5 h
Summary of the method: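 Arterial blood (200 μL) drawn at 2, 12, 30, 60 and 90 min after 1.5 mCi radiotracer. Plasma extracted with acetonitrile/water 7/1 and centrifuged. Supernatant run on reversed-phase radio-HPLC with 0.1 M ammonium acetate pH 10/acetonitrile (30/70).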

Rattus norvegicus [20] = organism: Rattus norvegicus; experiment: Biodistribution in Wistar rat whole blood at 1.0 to 1.5 mCi after 60 mins by NaI well counting analysis; format: ADME, organism-based; conditions: in vivo, 1 h; summary of the method: as §1
Rattus norvegicus [21] = organism: Rattus norvegicus; experiment: Biodistribution in Wistar rat skeletal muscle at 1.0 to 1.5 mCi after 60 mins by NaI well counting analysis; format: ADME, organism-based, Muscle tissue; conditions: in vivo, 1 h; summary of the method: as §1
Liver [22] = experiment: Biodistribution in Wistar rat liver at 1.0 to 1.5 mCi after 60 mins by NaI well counting analysis; format: ADME, organism-based; conditions: in vivo, 1 h; summary of the method: as §1
Rattus norvegicus [23] = organism: Rattus norvegicus; experiment: Biodistribution in Wistar rat skull at 1.0 to 1.5 mCi after 60 mins by NaI well counting analysis; format: ADME, organism-based; conditions: in vivo, 1 h; summary of the method: as §1
Translocator protein = Translocator protein (Rattus norvegicus, UniProt P16257); experiment: Displacement of [3H]-PK 11195 from TSPO in rat C6 cell lysates after 2 hrs by scintillation counting analysis; format: cell-free
Summary of the method: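 Rat C6 glioma cells washed in PBS and freeze-thawed three times in HEPES/mannitol/sucrose lysis buffer with protease inhibitors and MgCl2, pH 7.4 (lysate 0.5 mg/mL). Reaction stopped by filtration onto PEI-presoaked filters, then scintillation counting.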

[24] = Lipophilicity, log P of the compound at pH 7.5 by reversed phase HPLC analysis; format: physicochemical; conditions: buffer
Summary of the method: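 Retention times were set relative to catechol and calibrated against standards of known log P using a polynomial log P vs log RRT curve. Injections were done in triplicate and averaged.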

[25] = Displacement of [3H]-flunitrazepam from CBR in Wistar rat cerebral cortex membranes after 2 hrs by scintillation counting analysis; format: cell membranes, Membrane
Summary of the method: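 Male Wistar rat cerebral cortex homogenized in ice-cold PBS pH 7.4 (5.0 mg/mL protein). Incubated with 0.6 nM [3H]flunitrazepam (final) and ligand at 10⁻⁵ to 10⁻⁷ M for 2 h at 25 °C. Reaction stopped by filtration onto PEI-presoaked filters, then scintillation counting of bound activity.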

[26] = Drug metabolism in Wistar rat plasma at 130 to 200 MBq, iv after 12 mins by radio-HPLC analysis; format: ADME, organism-based; conditions: read-out: Drug metabolism

Translocator protein, sequence (P16257 whole entry, looked up): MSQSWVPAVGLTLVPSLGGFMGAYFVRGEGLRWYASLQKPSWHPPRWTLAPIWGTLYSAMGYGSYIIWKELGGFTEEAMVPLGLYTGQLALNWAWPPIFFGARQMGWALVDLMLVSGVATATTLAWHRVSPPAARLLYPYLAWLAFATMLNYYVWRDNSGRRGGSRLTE

Structure (SMILES): CCc1cc(CC)n2nc(-c3ccc(OCCF)cc3)c(CC(=O)N(CC)CC)c2n1
Ki (Translocator protein): 0.27 nM
logP [24]: 2.5
Ki [25]: > 10000 nM

Structure (SMILES): CCN(CC)C(=O)Cc1c(-c2ccc(OCCF)cc2)nn2c(C(C)C)cc(C(C)C)nc12
Ki (Translocator protein): > 500 nM
logP [24]: 2.73

Structure (SMILES): CCc1c(C)nc2c(CC(=O)N(CC)CC)c(-c3ccc(OCCF)cc3)nn2c1C
Ki (Translocator protein): 277 nM
logP [24]: 2.53

Structure (SMILES): CCN(CC)C(=O)Cc1c(-c2ccc(OCCF)cc2)nn2c(C)c(Cl)c(C)nc12
Ki (Translocator protein): 67.9 nM
logP [24]: 2.55

Structure (SMILES): CCc1cc(CC)n2nc(-c3ccc(OC)cc3)c(CC(=O)N(CC)CC)c2n1
Ki (Translocator protein): 0.18 nM
logP [24]: 2.84

Structure (SMILES): CCN(CC)C(=O)Cc1c(-c2ccc(OC)cc2)nn2c(C(C)C)cc(C(C)C)nc12
Ki (Translocator protein): > 500 nM
logP [24]: 2.98

Structure (SMILES): CCN(CC)C(=O)Cc1c(-c2ccc(OC)cc2)nn2c(C)cc(C)nc12
logP [24]: 2.4

Other lines, results leading:

Drug uptake (Spleen [1]): Active
Drug uptake (Lung [2]): Active
Ratio [3]: 6
Drug uptake (Harderian gland): Active
Drug uptake (Testes): Active
Drug uptake (Liver [4]): Active
Drug uptake (Heart [5]): Not Active
Drug uptake [6]: Active
Drug uptake (Colon): Active
Drug uptake (Brain [7]): Active
Drug uptake (Heart [8]): Active
Drug uptake [9]: Active
Drug excretion [10]: Active
Drug uptake (Kidney [11]): Not Active
Drug uptake (Muscle tissue): Active
Drug uptake [12]: Active
Drug uptake (Rattus norvegicus [13]): Active
Drug uptake (Lung [14]): Not Active
Drug uptake (Brain [15]): Active
Drug uptake (Rattus norvegicus [16]): Active
Drug uptake (Spleen [17]): Not Active
Drug uptake (Kidney [18]): Active
Stability (Rattus norvegicus [19]): Stable
Ct (Rattus norvegicus [20]): Not Active
Drug uptake (Rattus norvegicus [21]): Active
Drug uptake (Liver [22]): Active
Drug uptake (Rattus norvegicus [23]): Active
Structure (SMILES): CCc1cc(CC)n2nc(-c3ccc(OCC[18F])cc3)c(CC(=O)N(CC)CC)c2n1

Ki (Translocator protein): 55.4 nM
logP [24]: 2.99
Structure (SMILES): CCN(CC)C(=O)Cc1c(-c2ccc(OC)cc2)nn2c(C)c(Cl)c(C)nc12

Ki (Translocator protein): 83 nM
logP [24]: 2.47
Structure (SMILES): CCN(CC)C(=O)Cc1c(-c2ccc(OCCF)cc2)nn2c(C)c(C)c(C)nc12

Ki (Translocator protein): 252 nM
logP [24]: 2.07
Structure (SMILES): CCN(CC)C(=O)Cc1c(-c2ccc(OCCF)cc2)nn2c(C)c(CC(C)=O)c(C)nc12

Ki (Translocator protein): 93.7 nM
logP [24]: 2.45
Structure (SMILES): CCN(CC)C(=O)Cc1c(-c2ccc(OC)cc2)nn2c(C)c(C)c(C)nc12

Ki (Translocator protein): 157 nM
logP [24]: 2.78
Structure (SMILES): CCc1c(C)nc2c(CC(=O)N(CC)CC)c(-c3ccc(OC)cc3)nn2c1C

Ki (Translocator protein): 201 nM
logP [24]: 2.57
Structure (SMILES): CCN(CC)C(=O)Cc1c(-c2ccc(OC)cc2)nn2c(C)c(CC(C)=O)c(C)nc12

metabolised at 0.2 h [26]: 30%
Structure (SMILES): CCN(CC)C(=O)Cc1c(-c2ccc(OCC[18F])cc2)nn2c(C)cc(C)nc12 [DPA-714 F-18]

logP [24]: 2.12
Structure (SMILES): CCN(CC)C(=O)Cc1c(-c2ccc(OCCF)cc2)nn2c(C)cc(C)nc12 [DPA-714]
